Measured values taken from ChEMBL document CHEMBL3259745, “Identification of trisubstituted-pyrazol carboxamide analogs as novel and potent antagonists of farnesoid X receptor” (Bioorg Med Chem, 2014).
The source made the active and inactive calls. No cut-off for these calls is given here.

Experiments:
[1] = target: T1, Bile acid receptor (Homo sapiens) (UniProt Q96RI1); test: Agonist activity at FXR (unknown origin) expressed in HEK293T cells after 16 hrs by beta-lactamase reporter gene assay relative to control; type: cell-based; settings: HEK-293T
T1 sequence (whole entry): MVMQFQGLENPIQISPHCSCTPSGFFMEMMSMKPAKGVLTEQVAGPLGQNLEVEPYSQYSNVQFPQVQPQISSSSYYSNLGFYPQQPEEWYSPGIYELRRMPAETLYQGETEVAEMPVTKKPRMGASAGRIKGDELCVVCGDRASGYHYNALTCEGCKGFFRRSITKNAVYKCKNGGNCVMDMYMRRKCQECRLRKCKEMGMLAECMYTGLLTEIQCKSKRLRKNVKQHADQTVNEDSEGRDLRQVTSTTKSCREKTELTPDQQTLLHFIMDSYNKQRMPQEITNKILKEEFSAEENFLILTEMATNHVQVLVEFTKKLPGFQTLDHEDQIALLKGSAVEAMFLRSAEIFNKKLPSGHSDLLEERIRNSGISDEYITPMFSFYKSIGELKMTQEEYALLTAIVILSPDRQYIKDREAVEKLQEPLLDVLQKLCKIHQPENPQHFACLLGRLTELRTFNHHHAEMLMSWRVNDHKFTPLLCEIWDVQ

[2] = Cytotoxicity against HEK293T cells expressing FXR and beta-lactamase genes assessed as inhibition of cell viability at 40 uM after 16 hrs by CellTiter-Glo luminescent assay relative to control; type: cell-based, HEK-293T; settings: human, read-out: INH
Method in brief: (§1)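 Viability run alongside the agonist assay in the same GeneBLAzer FXR HEK 293T cells: 20,000 cells/well in phenol red-free DMEM with 2% charcoal/dextran-treated FBS, 0.5% DMSO, 16 h at 37°C. Cooled 20 min, then CellTiter-Glo added for 20 min in dark; luminescence read.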

[3] = target: T1, Bile acid receptor (Homo sapiens); test: Antagonist activity at human GST-tagged FXR at 493 nM after 20 mins by TR-FRET assay relative to control
[4] = target: T1, Bile acid receptor (Homo sapiens); test: Inhibition of GW4064-induced transactivation of FXR (unknown origin) expressed in HEK293T cells at 40 uM after 16 hrs by beta-lactamase reporter gene assay relative to control; type: cell-based; settings: HEK-293T
[5] = target: T1, Bile acid receptor (Homo sapiens); test: Antagonist activity at human GST-tagged FXR at 40 uM after 20 mins by TR-FRET assay relative to control
[6] = target: T1, Bile acid receptor (Homo sapiens); test: Inhibition of GW4064-induced transactivation of FXR (unknown origin) expressed in HEK293T cells at 1 uM after 16 hrs by beta-lactamase reporter gene assay relative to control; type: cell-based; settings: HEK-293T
[7] = target: T1, Bile acid receptor (Homo sapiens); test: Antagonist activity at human GST-tagged FXR at 13.3 uM after 20 mins by TR-FRET assay relative to control
[8] = target: T1, Bile acid receptor (Homo sapiens); test: Ratio of E16 IC50 to compound IC50 for human GST-tagged FXR after 20 mins by TR-FRET assay
Bile acid receptor [9] = target: T2, Bile acid receptor (Homo sapiens, UniProt Q96RI1); test: Inhibition of GW4064-induced transactivation of FXR (unknown origin) expressed in HEK293T cells after 16 hrs by beta-lactamase reporter gene assay; type: cell-based, HEK-293T
T2 sequence (Q96RI1 whole entry): T1 sequence (whole entry)

[10] = target: T1, Bile acid receptor (Homo sapiens); test: Agonist activity at human FXR
Bile acid receptor [11] = target: T2, Bile acid receptor; test: Antagonist activity at human GST-tagged FXR after 20 mins by TR-FRET assay
[12] = target: T1, Bile acid receptor (Homo sapiens); test: Antagonist activity at human GST-tagged FXR at 4.4 uM after 20 mins by TR-FRET assay relative to control
[13] = target: T1, Bile acid receptor (Homo sapiens); test: Antagonist activity at human GST-tagged FXR at […] nM after 20 mins by TR-FRET assay relative to control
[14] = target: T1, Bile acid receptor (Homo sapiens); test: Antagonist activity at human GST-tagged FXR at 164 nM after 20 mins by TR-FRET assay relative to control
[15] = Cytotoxicity against HEK293T cells expressing FXR and beta-lactamase genes assessed as inhibition of cell viability at 4.4 uM after 16 hrs by CellTiter-Glo luminescent assay relative to control; type: cell-based, HEK-293T; settings: human, read-out: INH; method in brief: as §1

SMILES | Activity [1] | inhibition [4] | Activity [10] | cytotoxicity at 16 h, 40 µM [2] | other results
Cc1ccc(-c2nn(C(C)C)cc2C(=O)N(C)c2ccc(C)c(S(=O)(=O)N3CCOCC3)c2)cc1 | inactive | 86.4% |  | 15% | inhibition [6]: inactive; inhibition [5]: 133%
C[C@H](CCC(=O)O)[C@H]1CC[C@H]2[C@@H]3CC[C@@H]4C[C@H](O)CC[C@]4(C)[C@H]3CC[C@]12C [LITHOCHOLIC ACID] |  |  |  | < 5% | 
Cc1ccc(-c2nn(-c3ccc(F)cc3)cc2C(=O)Nc2ccc(C)c(S(=O)(=O)N3CCOCC3)c2)cc1 | inactive | 72% |  | 18.5% | Ratio IC50 [8]: 3; inhibition [3]: 95%
COc1ccc(-c2nn(-c3ccccc3)cc2C(=O)Nc2cc(S(=O)(=O)N3CCOCC3)ccc2N2CCOCC2)cc1 |  | 27% | inactive | < 5% | inhibition [13]: 11.6%
Cc1ccc(NC(=O)c2cn(C(C)C)nc2-c2ccc(C(F)(F)F)cc2)cc1S(=O)(=O)N1CCOCC1 | inactive | 100% |  | 19.5% | inhibition [12]: 133%
CC(C)c1onc(-c2c(Cl)cccc2Cl)c1COc1ccc(/C=C/c2cccc(C(=O)O)c2)c(Cl)c1 |  |  |  | < 5% | 
Cc1ccc(-c2nn(-c3cccc(Cl)c3)cc2C(=O)Nc2ccc(C)c(S(=O)(=O)N3CCOCC3)c2)cc1 | inactive | 60.6% |  | < 5% | inhibition [14]: 99.3%; Ratio IC50 [8]: 3
Cc1ccc(NC(=O)c2cnn(-c3ccccc3)c2C(F)(F)F)cc1S(=O)(=O)N1CCOCC1 |  | 101% | inactive | 51.3% | IC50 (Bile acid receptor [9]): 11.8 µM; IC50 (Bile acid receptor [11]): 0.996 µM; inhibition [7]: 99.8%
Cc1cccc(-n2ncc(C(=O)Nc3cccc(S(=O)(=O)N4CCOCC4)c3)c2C)c1 |  | 66.9% | inactive | < 5% | IC50 (Bile acid receptor [9]): 29.3 µM; IC50 (Bile acid receptor [11]): 6.6 µM; inhibition [7]: 85.1%
O=C(Nc1ccc(S(=O)(=O)N2CCOCC2)cc1)c1cn(-c2ccccc2)nc1-c1ccc(F)cc1 |  | 34.7% | inactive | < 5% | inhibition [14]: 21.2%
Cc1ccc(-c2nn(-c3ccc(Cl)cc3Cl)cc2C(=O)Nc2ccc(C)c(S(=O)(=O)N3CCOCC3)c2)cc1 | inactive | 89.9% |  | < 5% | inhibition [14]: 120%; Ratio IC50 [8]: 3
Cc1ccc(-c2nn(-c3ccccc3)cc2C(=O)Nc2ccc(C)c(S(=O)(=O)N3CCOCC3)c2)cc1 |  | 77.2% | inactive | 17.9% | inhibition [14]: 100%
O=C(Nc1cccc(S(=O)(=O)N2CCOCC2)c1)c1cn(-c2ccccc2)nc1-c1ccccc1 |  | 54.9% | inactive | 7.1% | inhibition [3]: 44.4%
O=C(Nc1cccc(S(=O)(=O)N2CCOCC2)c1)c1cn(-c2ccccc2)nc1-c1ccc(F)cc1 |  | 42.6% | inactive | 16.3% | inhibition [3]: 53.3%
Cc1ccc(-c2nn(-c3ccccc3)cc2C(=O)Nc2cccc(S(=O)(=O)N3CCOCC3)c2)cc1 |  | 32.8% | inactive | 5.4% | inhibition [3]: 27.5%
O=C(Nc1ccc(F)c(S(=O)(=O)N2CCOCC2)c1)c1cnn(-c2ccccc2)c1 |  | 80.3% | inactive | 27.4% | IC50 (Bile acid receptor [9]): 9.4 µM; IC50 (Bile acid receptor [11]): 8.3 µM; inhibition [7]: 83.8%
O=C(Nc1ccc(S(=O)(=O)N2CCOCC2)cc1)c1cn(-c2ccccc2)nc1-c1ccc(Cl)cc1 |  | 20.6% | inactive | < 5% | inhibition [13]: 17.8%
O=C(Nc1cccc(S(=O)(=O)N2CCOCC2)c1)c1cn(-c2ccccc2)nc1-c1ccc(Cl)cc1 |  | 38.8% | inactive | < 5% | inhibition [13]: 36.9%
Cc1ccc(-c2nn(C(C)C)cc2CNc2ccc(C)c(S(=O)(=O)N3CCOCC3)c2)cc1 | inactive | 36.8% |  | 10.5% | inhibition [6]: inactive; inhibition [7]: 99.5%
Cc1ccc(-c2nn(-c3cccc(C(F)(F)F)c3)cc2C(=O)Nc2ccc(C)c(S(=O)(=O)N3CCOCC3)c2)cc1 | inactive | 54.8% |  | 7.3% | inhibition [14]: 77.5%; Ratio IC50 [8]: 3
O=C(Nc1ccc(S(=O)(=O)N2CCOCC2)cc1)c1cn(-c2ccccc2)nc1-c1ccccc1 |  | 18.6% | inactive | 7.4% | inhibition [3]: 12.7%
Cc1ccc(NC(=O)c2cnn(-c3cccnc3)c2)cc1S(=O)(=O)N1CCOCC1 |  | 16.1% | inactive | 27.9% | inhibition [7]: 18.8%

Further lines, with some results ahead:

Activity [1] | inhibition [4] | Activity [10] | SMILES | cytotoxicity at 16 h, 40 µM [2] | other results
inactive | 97.6% |  | Cc1ccc(-c2nn(CCCCO)cc2C(=O)Nc2ccc(C)c(S(=O)(=O)N3CCOCC3)c2)cc1 | 5.9% | inhibition [3]: 89.3%
inactive | 62.5% |  | COCCc1nn(C(C)C)cc1C(=O)Nc1ccc(C)c(S(=O)(=O)N2CCOCC2)c1 | < 5% | inhibition [5]: 98.2%
inactive | 95.9% |  | COCCc1nn(Cc2cccc(OC)c2)cc1C(=O)Nc1ccc(C)c(S(=O)(=O)N2CCOCC2)c1 | < 5% | inhibition [7]: 114%
 | 99% | inactive | Cc1ccc(NC(=O)c2c(C)nn(-c3ccccc3)c2C)cc1S(=O)(=O)N1CCOCC1 | 47.4% | IC50 (Bile acid receptor [9]): 11.8 µM; IC50 (Bile acid receptor [11]): 3.3 µM; inhibition [7]: 70.6%
inactive | 99.1% |  | Cc1ccc(-c2nn(C(C)C)cc2C(=O)Nc2ccc(C)c(S(=O)(=O)N3CCOCC3)c2)cc1 | < 5% | inhibition [12]: 131%
inactive | 89.4% |  | COc1cccc(Cn2cc(C(=O)Nc3ccc(C)c(S(=O)(=O)N4CCOCC4)c3)c(-c3cccc(OC)c3)n2)c1 | < 5% | inhibition [3]: 114%
inactive | 97.6% |  | COc1cccc(Cn2cc(C(=O)Nc3ccc(C)c(S(=O)(=O)N4CCOCC4)c3)c(-c3ccc(C(F)(F)F)cc3)n2)c1 | < 5% | inhibition [14]: 109%
inactive | 97.8% |  | COc1cccc(-c2nn(C(C)C)cc2C(=O)Nc2ccc(C)c(S(=O)(=O)N3CCOCC3)c2)c1 |  | inhibition [7]: 150%; cytotoxicity at 16 h, 4.4 µM [15]: 10.8%
inactive | 93.4% |  | Cc1ccc(-c2nn(Cc3cccc(C(F)(F)F)c3)cc2C(=O)Nc2ccc(C)c(S(=O)(=O)N3CCOCC3)c2)cc1 | < 5% | inhibition [14]: 99.2%
inactive | 99.2% |  | COc1cccc(Cn2cc(C(=O)Nc3ccc(C)c(S(=O)(=O)N4CCOCC4)c3)c(C(C)C)n2)c1 | < 5% | inhibition [12]: 101%
inactive | 84.4% |  | Cc1ccc(-c2nn(Cc3ccc4ccccc4c3)cc2C(=O)Nc2ccc(C)c(S(=O)(=O)N3CCOCC3)c2)cc1 |  | inhibition [14]: 97.8%; cytotoxicity at 16 h, 4.4 µM [15]: 7.9%
inactive | 64.8% |  | COc1cccc(Cn2cc(CNc3ccc(C)c(S(=O)(=O)N4CCOCC4)c3)c(C(C)C)n2)c1 | 13.9% | inhibition [6]: inactive; inhibition [12]: 72.5%
inactive | 23.8% |  | COc1cccc(Cn2cc(C(=O)N(C)c3ccc(C)c(S(=O)(=O)N4CCOCC4)c3)c(-c3cccc(OC)c3)n2)c1 | 19.7% | inhibition [6]: inactive; inhibition [5]: 69.7%
